The text below walks through data of ChEMBL document CHEMBL1154614, “Synthesis and evaluation of stable bidentate transition metal complexes of 1-(chloromethyl)-5-hydroxy-3-(5,6,7-trimethoxyindol-2-ylcarbonyl)-2,3-dihydro-1H-pyrrolo[3,2-f]quinoline (seco-6-azaCBI-TMI) as hypoxia selective cytotoxins” (J Med Chem, 2009).

The subject of one data set is CHO-AA8. The data set can be described thus: Cytotoxicity against hamster AA8 cells after 4 hrs under aerobic conditions. The format is cell-based. As to conditions: Cricetulus griseus, CHO-AA8, 4 h. In outline: (§1)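 Attached log-phase cells exposed to compound for 4 h under aerobic conditions; compounds formulated in DMSO, final DMSO <1%. IC50 = concentration giving 50% inhibition of cell proliferation. Mean ± SEM of >2 determinations.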

A short description of data set [1]: Cytotoxicity against mouse EMT6V cells after 4 hrs under aerobic conditions. The format is functional, cell-based. The procedure, abridged: as §1
Data set [2] deals with A549. In words: Cytotoxicity against human A549 cells after 4 hrs under aerobic conditions. As to conditions: A549, 4 h. The format is functional, cell-based. In outline:
as §1

Another data set relates to UV4. In words: Cytotoxicity against hamster UV4 cells after 4 hrs under aerobic conditions. The format is cell-based. The note with it: Cricetulus griseus, UV4, 4 h. The procedure, abridged:
as §1

Data set [3] concerns SK-OV-3. The data set can be described thus: Cytotoxicity against human SKOV3 cells after 4 hrs under aerobic conditions. As to conditions: SK-OV-3, 4 h. The format is functional, cell-based. In outline: as §1
Data set [4] is described as follows: Solubility in alpha-MEM in presence of FCS. The format is physicochemical. The note with it: alpha-MEM with FCS.
The test system of data set [5] is A549. The data set can be described thus: Hypoxic cytotoxicity ratio, ratio of IC50 for human A549 cells under aerobic condition to IC50 for human A549 cells after 4 hrs under hypoxic condition. The format is functional. The procedure, abridged: (§2)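 Attached log-phase cells given 4 h compound exposure in parallel under oxic and hypoxic conditions; compounds in DMSO, final DMSO <1%. IC50 for inhibition of cell proliferation. Ratio = aerobic IC50/hypoxic IC50, calculated within each experiment.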

Data set [6] deals with SK-OV-3. The data set can be described thus: Hypoxic cytotoxicity ratio, ratio of IC50 for human SKOV3 cells under aerobic condition to IC50 for human SKOV3 cells after 4 hrs under hypoxic condition. The format is functional. The procedure, abridged:
as §2

pIC50: −log10 of the molar value.

For the compound `COc1cc2cc(C(=O)N3C[C@H](CCl)c4c3cc(O)c3ncccc43)[nH]c2c(OC)c1OC`, the pIC50 in the data set with CHO-AA8 is 7.66; in data set [1] it was 8.14; in the data set with A549 [2], 8.06; in the data set on UV4, 8.34; in the data set with SK-OV-3 [3], 8.07.

With `COc1ccc(/C=C/C(=O)N2CC(CCl)c3c2cc(O)c2ncccc32)cc1` (stereo not given), the pIC50 in the data set on A549 [2] is 10.05; with SK-OV-3 [3], 9.54. In data set [4], the solubility worked out at 40 µM.

In the case of `CN(C)CCOc1ccc(/C=C/C(=O)N2CC(CCl)c3c2cc(O)c2ncccc32)cc1` (stereo not given), the pIC50 is 8.59 with CHO-AA8; 9.24 in data set [1]; 9.04 in the data set with A549 [2]; 9.14 in the data set with UV4; 8.72 with SK-OV-3 [3]. Also, the “Ratio IC50” value with A549 [5] was determined as 0.86; in the data set on SK-OV-3 [6], 0.65. Besides, the solubility in data set [4] was determined as 860 µM.

Consider `COc1cc2cc(C(=O)N3CC(CCl)c4c3cc(O)c3ncccc43)[nH]c2c(OC)c1OC` (racemic), for which the pIC50 was 9.85 in the data set with CHO-AA8; 10.30 in data set [1]; 10.22 in the data set on A549 [2]; 10.15 in the data set with UV4; 9.59 in the data set with SK-OV-3 [3]. Further, the “Ratio IC50” value in the data set on A549 [5] is listed as 0.76; in the data set on SK-OV-3 [6], 0.69. The solubility in data set [4] came to 30 µM.

Regarding `CN(C)CCOc1ccc2[nH]c(C(=O)N3CC(CCl)c4c3cc(O)c3ncccc43)cc2c1` (stereo not given), the pIC50 in the data set on CHO-AA8 was 8.36; in data set [1], 9.13; with A549 [2] it was 8.89; in the data set with UV4 it was 8.77; in the data set on SK-OV-3 [3], 8.16. Besides, the figures for the “Ratio IC50” value in the data set on A549 [5] and in the data set with SK-OV-3 [6] were 1.11 and 0.56, respectively. Further, the solubility in data set [4] is 32 µM.

Regarding `COc1ccc(/C=C/C(=O)N2CC(CCl)c3c2cc(O)c2ncccc32)cc1O` (stereo not given), the pIC50 in the data set on A549 [2] was 9.74; with SK-OV-3 [3] it was 9.77. For the same compound, the solubility in data set [4] is 110 µM.

Take `COc1cc2cc(C(=O)N3C[C@@H](CCl)c4c3cc(O)c3ncccc43)[nH]c2c(OC)c1OC`: the negative-log IC50 (pIC50) in the data set on CHO-AA8 is 10.15; in data set [1], 10.52; in the data set on A549 [2] it was 10.40; with UV4, 10.40; with SK-OV-3 [3], 9.96.

Take `COc1ccc2[nH]c(C(=O)N3CC(CCl)c4c3cc(O)c3ncccc43)cc2c1` (stereo not given): the “Ratio IC50” value is given as 1.51 with A549 [5] and 0.91 with SK-OV-3 [6]. Moreover, the values for the pIC50 with A549 [2] and in the data set with SK-OV-3 [3] were 10.10 and 9.57, respectively. In addition, the solubility in data set [4] stood at 110 µM.

As a reminder, the pIC50 is −log10 of the IC50, conventionally taken in molar units. The low end stands for a high IC50, the high end for a low IC50. Usually solubility stands for the dissolved amount per volume that the medium holds.
